Assay results taken from ChEMBL document CHEMBL1144139, “Immunosuppressive diterpenoids from Tripterygium wilfordii” (1999).
Active and inactive are the calls of the source. No cut-off for these calls is given here.

How the values were obtained:
Format in all cases: functional
PBMC [1] = assay: Immunosuppressive activity against human PBMC assessed as inhibition of LPS-induced TNFalpha production at 10 ug/ml after 24 hrs by ELISA
Outline: (§1)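 Heparinized whole blood from healthy volunteers, diluted to 30% in RPMI-1640 with penicillin/streptomycin, was mixed in equal volumes with LPS solution (3 µg/mL) and sample (3 mg/mL DMSO stock diluted 1:100; DMSO-only control). Incubated at 37 °C, 5% CO2. Supernatant cytokines measured by ELISA. Inhibition (%) = […] versus solvent control.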

PBMC [2] = assay: Immunosuppressive activity against human PBMC assessed as inhibition of LPS-induced IL8 production at 10 ug/ml after 24 hrs by ELISA; outline: as §1
PBMC [3] = assay: Immunosuppressive activity against human PBMC assessed as inhibition of LPS-induced IL4 production at 10 ug/ml after 24 hrs by ELISA; outline: as §1
PBMC [4] = assay: Immunosuppressive activity against human PBMC assessed as inhibition of LPS-induced IFN-gamma production at 10 ug/ml after 24 hrs by ELISA; outline: as §1
PBMC [5] = assay: Immunosuppressive activity against human PBMC assessed as inhibition of LPS-induced IL1-beta production at 10 ug/ml after 24 hrs by ELISA; outline: as §1
PBMC [6] = assay: Immunosuppressive activity against human PBMC assessed as inhibition of LPS-induced IL2 production at 10 ug/ml after 24 hrs by ELISA; outline: as §1
PBMC [7] = assay: Immunosuppressive activity against human PBMC assessed as inhibition of LPS-induced IFN-gamma production at 0.3 ug/ml after 24 hrs by ELISA
PBMC [8] = assay: Immunosuppressive activity against human PBMC assessed as inhibition of LPS-induced IL2 production at 0.3 ug/ml after 24 hrs by ELISA
PBMC [9] = assay: Immunosuppressive activity against human PBMC assessed as inhibition of LPS-induced TNFalpha production at 0.3 ug/ml after 24 hrs by ELISA
PBMC [10] = assay: Immunosuppressive activity against human PBMC assessed as inhibition of LPS-induced IL8 production at 0.3 ug/ml after 24 hrs by ELISA
PBMC [11] = assay: Immunosuppressive activity against human PBMC assessed as inhibition of LPS-induced IL4 production at 0.3 ug/ml after 24 hrs by ELISA
PBMC [12] = assay: Immunosuppressive activity against human PBMC assessed as inhibition of LPS-induced IL1-beta production at 0.3 ug/ml after 24 hrs by ELISA

SMILES | inhibition at 10 µg/mL (PBMC [1]) | inhibition at 10 µg/mL (PBMC [2]) | inhibition at 10 µg/mL (PBMC [3]) | inhibition at 10 µg/mL (PBMC [4]) | inhibition at 10 µg/mL (PBMC [5]) | inhibition at 10 µg/mL (PBMC [6]) | Activity (PBMC [1]) | Activity (PBMC [2]) | Activity (PBMC [3]) | Activity (PBMC [4]) | Activity (PBMC [5]) | Activity (PBMC [6]) | other results
C[C@@]12CCC[C@@](C)(C(=O)O)[C@@H]1CC[C@@]13C[C@@H](CC[C@H]12)[C@@H](CO)C3 | 0% | 4.2% | 56.2% | 34% | -6.1% | 35% | – | – | – | – | – | – | –
C=C[C@]1(C)CC[C@@H]2[C@@]3(C)CCC[C@@](C)(C(=O)O)[C@@H]3CC[C@@]2(C)O1 | 49.9% | 65.2% | 95.4% | 94% | 36.1% | 100% | – | – | – | – | – | – | –
C=C1C[C@H]2[C@@](C)(CO)C(=O)CC[C@]2(C)c2c(O)cc(C(C)C)c(OC)c21 | – | – | – | – | – | – | inactive | inactive | inactive | inactive | inactive | inactive | –
CC(C)c1ccc2c(c1)CC[C@H]1[C@@](C)(CO)[C@@H](O)CC[C@]21C | – | – | – | – | – | – | inactive | inactive | inactive | inactive | inactive | inactive | –
C[C@@]12CCC[C@@](C)(C(=O)O)[C@@H]1CC[C@@]13C[C@@H](CC[C@H]12)[C@](C)(O)C3 | – | – | – | – | – | – | inactive | inactive | inactive | inactive | inactive | inactive | –
C[C@]12C=CC(=O)C=C1CC[C@@H]1[C@@H]2[C@@H](O)C[C@@]2(C)[C@H]1CC[C@]2(O)C(=O)CO [PREDNISOLONE] | – | – | – | – | – | – | – | – | – | – | – | – | inhibition at 0.3 µg/mL (PBMC [7]): 95.4%; inhibition at 0.3 µg/mL (PBMC [8]): 93.9%; inhibition at 0.3 µg/mL (PBMC [9]): 88.5%; inhibition at 0.3 µg/mL (PBMC [10]): 90.3%; inhibition at 0.3 µg/mL (PBMC [11]): 96.1%; inhibition at 0.3 µg/mL (PBMC [12]): 88.5%
C[C@@]1(O)C[C@@]23CC[C@H]4[C@@]5(CCC[C@]4(C)C(=O)OC5)[C@@H]2CC[C@H]1C3 [TRIPTERIFORDIN] | 76.8% | 96.6% | 95.7% | 98.6% | 75.7% | 97.9% | – | – | – | – | – | – | –
C=C1C[C@H]2[C@@](C)(CO)C(=O)CC[C@]2(C)c2cc(O)c(C(C)C)cc21 [TRIPTOBENZENE M] | 7.5% | -29.1% | 40.1% | 54.1% | 13.5% | 55.6% | – | – | – | – | – | – | –
CC(C)c1ccc2c(c1)C(=O)C[C@H]1[C@@](C)(CO)C(=O)CC[C@]21C [TRIPTOBENZENE N] | 13.3% | 15.4% | -52.2% | 42.3% | 37.9% | 64.5% | – | – | – | – | – | – | –
C=C1C[C@H]2[C@@](C)(CO)[C@@H](O)CC[C@]2(C)C2=C1C(=O)C(C(C)C)=CC2=O [TRIPTOQUINONE C] | -29.5% | -24.6% | 66.4% | 89% | 16.4% | 64% | – | – | – | – | – | – | –
